In ChEMBL document CHEMBL1128557, “Synthesis, antitumor activity, and chemical properties of silaplatin and related platinum (II) and platinum (IV) complexes derived from beta-silyl amines” (J Med Chem, 1995):

Columns and labels:
[1] = system: Tumor Cell line; assay: The compound was evaluated in vitro for the log10 molecular concentration that caused 50 % of 60 human tumor cell line kills; type: ADME, cell-based
Outline: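 Human tumor cell lines (leukemia, non-small-cell lung, ovarian, renal) were preincubated 24 h. Platinum complexes were then added as five 10-fold dilutions, 0.01–100 μM, for 48 h, followed by in situ fixation and staining, with solubilized stain read spectrophotometrically. Log LC50 (50% cell kill) was averaged across cell lines within one experiment.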

[2] = system: Mus musculus; assay: The compound was evaluated for the mean body weight change (BWC) in mice infected with cisplatin sensitive L1210 Leukemia (dose 80 mg/kg, ip),day 1; type: functional, organism-based; set-up: dose 80 mg/kg
Outline: (§1)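 CD2F1 mice implanted ip on day 0 with 10^5 L1210/0 (parent) leukemia cells, in groups of 6 or 10 (20 or 30 controls). Complexes given ip in saline plus Tween 80 on days 1, 5 and 9. BWC is the group mean weight change, day 5 minus day 1. MST is median survival and %ILS is calculated from MST, both from dying mice only, excluding day 30 survivors.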

[3] = system: Mus musculus; assay: The compound was evaluated for the mean body weight change (BWC) in mice infected with cisplatin sensitive L1210 Leukemia (dose 40 mg/kg, ip),day 1; type: functional, organism-based; set-up: dose 40 mg/kg; outline: as §1
[4] = system: Mus musculus; assay: The compound was evaluated for the median survival time (MST) in mice infected with cisplatin sensitive L1210 Leukemia (dose 80 mg/kg, ip), day 5; type: functional, organism-based; set-up: dose 80 mg/kg; outline: as §1
[5] = system: Mus musculus; assay: The compound was evaluated for the mean body weight change (BWC) in mice infected with cisplatin sensitive L1210 Leukemia (dose 10 mg/kg, ip),day 5; type: functional, organism-based; set-up: dose 10 mg/kg; outline: as §1
[6] = system: Mus musculus; assay: The compound was evaluated for the median survival time (MST) in mice infected with cisplatin sensitive L1210 Leukemia (dose 10 mg/kg, ip), day 5; type: functional, organism-based; set-up: dose 10 mg/kg; outline: as §1
[7] = system: Mus musculus; assay: The compound was evaluated for the median survival time (MST) in mice infected with cisplatin sensitive L1210 Leukemia (dose 40 mg/kg, ip), day 5; type: functional, organism-based; set-up: dose 40 mg/kg; outline: as §1
[8] = system: Mus musculus; assay: The compound was evaluated for the mean body weight change (BWC) in mice infected with cisplatin sensitive L1210 Leukemia (dose 20 mg/kg, ip),day 5; type: functional, organism-based; set-up: dose 20 mg/kg; outline: as §1
[9] = system: Mus musculus; assay: The compound was evaluated for the mean body weight change (BWC) in mice infected with cisplatin sensitive L1210 Leukemia (dose 10 mg/kg, ip),day 1; type: functional, organism-based; set-up: dose 10 mg/kg; outline: as §1
[10] = system: Mus musculus; assay: The compound was evaluated for the median survival time (MST) in mice infected with cisplatin sensitive L1210 Leukemia (dose 20 mg/kg, ip), day 5; type: functional, organism-based; set-up: dose 20 mg/kg; outline: as §1
[11] = system: Tumor Cell line; assay: Evaluated in vitro for the log10 molecular concentration that caused […] tumor growth of 60 human tumor cell lines.; type: functional, cell-based
Outline: (§2)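 Cells preincubated 24 h, then exposed to the agent at five 10-fold dilutions (0.01–100 μM for the platinum complexes) for 48 h. Cells fixed in situ and stained; solubilized stain read spectrophotometrically. Panel of leukemia, non-small-cell lung, ovarian and renal lines. Log GI50 or TGI taken per cell line in one experiment, then averaged across lines.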

[12] = system: Mus musculus; assay: The compound was evaluated for the median survival time (MST) in mice infected with cisplatin sensitive L1210 Leukemia (dose 10 mg/kg, ip), day 1; type: functional, organism-based; set-up: dose 10 mg/kg; outline: as §1
[13] = system: Mus musculus; assay: The compound was evaluated for the median survival time (MST) in mice infected with cisplatin sensitive L1210 Leukemia (dose 80 mg/kg, ip), day 1; type: functional, organism-based; set-up: dose 80 mg/kg; outline: as §1
[14] = system: Mus musculus; assay: The compound was evaluated for the mean body weight change (BWC) in mice infected with cisplatin sensitive L1210 Leukemia (dose 40 mg/kg, ip),day 5; type: functional, organism-based; set-up: dose 40 mg/kg; outline: as §1
[15] = system: Mus musculus; assay: The compound was evaluated for the mean body weight change (BWC) in mice infected with cisplatin sensitive L1210 Leukemia (dose 80 mg/kg, ip),day 5; type: functional, organism-based; set-up: dose 80 mg/kg; outline: as §1
[16] = system: Tumor Cell line; assay: Evaluated in vitro for the log10 molecular concentration that caused 50 % inhibition of tumor growth of 60 human tumor cell lines; type: functional, cell-based; outline: as §2
[17] = system: Mus musculus; assay: The compound was evaluated for the median survival time (MST) in mice infected with cisplatin sensitive L1210 Leukemia (dose 40 mg/kg, ip), day 1; type: functional, organism-based; set-up: dose 40 mg/kg
Outline: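 On day 0, 10⁵ parent or cisplatin-resistant L1210 cells were implanted ip into CD2F1 mice, 6 or 10 per dose group (20 or 30 controls). Dosing was ip on days 1, 5 and 9 in saline plus Tween 80. Median survival time was taken from dying mice only, excluding day-30 survivors. Both sublines were tested concurrently.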

For “[Bis(aminomethyl)dimethylsilane]tetrachloroplatinum(IV) [listing 1 of 2 here]”, the “Log LC50” value [1] was > -4.02.

“[Bis(aminomethyl)dimethylsilane]tetrachloroplatinum(IV) [listing 2 of 2 here]” was tested, and the BWC [2] was -5 g, the BWC [3] was -2.4 g and the MST [4] was 10 days. For the same substance, the BWC [5] was 0.1 g, the MST [6] was 15 days and the MST [7] was 21 days. It also gave a BWC [8] of -0.6 g, a BWC [9] of 0 g and an MST [10] of 19 days. For the same substance, the TGI [11] was 41.7 µM, the MST [12] was 18.5 days and the MST [13] was 8.3 days. For the same substance, the BWC [14] was -1.3 g, the BWC [15] was -3.4 g and the GI50 [16] was 4.79 µM. The MST [17] was 27 days.

“[Bis(aminomethyl)ethylmethylsilane]tetrachloroplatinum(IV)” was tested, and the “Log LC50” value [1] was > -4.02.
